A short description of the data set: Toxicity liver stage against HepG2, at 10uM. The data set is classed as cell-based. The arrangement: test concentration 10 uM, cell line HepG2-A16-CD81EGFP. The conditions noted are these: human, HepG2-A16-CD81EGFP cells; read-out: INHIBITION
An outline of the steps:
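Uninfected HepG2-A16-CD81EGFP cells, 3 × 10^3 per well, 1536-well, plated on prespotted compound at 10 μM final, parasite-free screening media added to match infected plates; puromycin 10 μM positive, DMSO 0.5% negative; run in parallel with 48 h PbLuc assay at 37 °C, 5% CO2; viability by CellTiter-Glo luminescence, normalized to controls.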
As to `Cc1cccc(CN2CCN3C(=O)NC[C@H]3C2)n1`, the cytotoxicity at 10 µM was -3.3%.

Regarding `Cc1cc2[nH]c(=O)c(=O)[nH]c2cc1S(=O)(=O)NC1CCCCC1`, the cytotoxicity at 10 µM was -8.41%.

In the case of `O=C(Cn1c(=O)oc2ccccc21)NCC1(O)CCc2ccccc21` (centres undefined), the cytotoxicity at 10 µM is -17.2%.

Regarding `O=C(NCC(F)(F)F)c1ccc(-n2cccn2)nn1`, the cytotoxicity at 10 µM was -8.35%.

Turning to `CCOCc1ncn2c1CN(C(=O)Nc1ccccc1)CC2`, the cytotoxicity at 10 µM came to 3.54%.

As to `CCCNC(=O)c1cc2c(s1)CCN2C(=O)c1ccccc1`, the cytotoxicity at 10 µM turned out to be 7.31%.

Regarding `CN(Cc1cccnc1)[C@@H]1CN(c2ccccn2)[C@@H]2CCCO[C@H]12`, the cytotoxicity at 10 µM was determined as 2.78%.

For the compound `COCc1nc2nc(O)c3c(n2n1)NC(=O)CC3c1ccccc1Cl` (centres undefined), the cytotoxicity at 10 µM was -20.8%.

For the compound `O=C(C1CC=CC1)N1C[C@@H]2[C@@H](C1)OCC(=O)N2Cc1cccnc1`, the cytotoxicity at 10 µM stood at 2.45%.

Consider `Cc1noc(C)c1CC(=O)N1CCC(c2ccn3nccc3n2)CC1`, for which the cytotoxicity at 10 µM is -0.317%.

As for `CNc1cc(CCNC(=O)CC(C)C)nc(-c2ccccn2)n1`, the cytotoxicity at 10 µM was determined as 1.26%.

For the compound `COCC(=O)N1CCC(c2cc3ncccc3c(O)n2)CC1`, the cytotoxicity at 10 µM is -22.7%.

Take `c1cnc(N2CCCC(c3n[nH]c4ncccc34)C2)nc1` (centres undefined): the cytotoxicity at 10 µM is -0.64%.

In the case of `Cc1cnn(CC(C)NCc2cccc(C#N)c2)c1` (centres undefined), the cytotoxicity at 10 µM is -2.62%.

With `COc1ccc(-n2cc(CNC(=O)c3cscn3)nn2)cc1`, the cytotoxicity at 10 µM is -2.33%.

Turning to `CCOc1c(F)cccc1C(=O)N(C)CCn1cccn1`, the cytotoxicity at 10 µM was found to be 3.76%.

`O=C(CCn1cnc2cc(F)c(F)cc21)N1CCN(C2CC2)CC1`: the cytotoxicity at 10 µM was -1.54%.

In the case of `CNC(=O)N1CCC(=Cc2ccccc2)CC1`, the cytotoxicity at 10 µM was -1.52%.

As for `O=S(=O)(CCCN1CCc2c(ncn2C2CC2)C1)c1ccccc1`, the cytotoxicity at 10 µM was -3.33%.

As to `CC(=O)N1CCN(C(=O)CCNc2snc(Cl)c2C#N)CC1`, the cytotoxicity at 10 µM is -0.367%.

Consider `NC(=O)C1CCCN1C(=O)c1cccc2c1OCO2` (centres undefined), for which the cytotoxicity at 10 µM is -9.56%.

With `CCN1C(=O)C2(CCCCC2)NC12CCSCC2`, the cytotoxicity at 10 µM was -149%.

`CC1c2ncc(COCC3CC3)n2CCN1C(=O)c1ccnnc1` (centres undefined): the cytotoxicity at 10 µM was found to be 4.66%.

For `CCCN1CCN(Cc2nc3ccccc3[nH]2)[C@H]2CS(=O)(=O)C[C@H]21`, the cytotoxicity at 10 µM is -137%.

`Cn1c(Cn2ccnc2)nnc1C1CCN(C(=O)c2cccnc2)CC1`: the cytotoxicity at 10 µM was -96.4%.

For `COc1ccccc1C(=O)N1CCN(C(=O)CCn2ccnc2)CC1`, the cytotoxicity at 10 µM was -148%.

Take `CCCOCC1CCN(C(=O)c2cnc(-c3cccnc3)nc2O)C1` (centres undefined): the cytotoxicity at 10 µM was -2.55%.

On to `Cc1ccsc1C(CNC(=O)c1cc(=O)[nH]c(=O)[nH]1)N(C)C` (centres undefined), for which the cytotoxicity at 10 µM came out at 8.99%.

Turning to `CCc1cc(CN2CCC(CCC(=O)Nc3ccccc3Cl)CC2)on1`, the cytotoxicity at 10 µM came out at 5.27%.

Regarding `Cn1cc(C2CCCN2C(=O)c2ccc(OCC3CC3)nc2)cn1` (centres undefined), the cytotoxicity at 10 µM is -7.77%.

On to `CCc1noc(CN2CCN(C(=O)N(C)C)CC2)n1`, for which the cytotoxicity at 10 µM is -4.97%.

For the compound `O=C(NCc1nnc2ccccn12)N1CCc2sccc2C1`, the cytotoxicity at 10 µM was -1.25%.

Consider `CNC(=O)[C@@H](c1ccccc1F)N1CCC[C@H]1C(=O)NC1CCOCC1`, for which the cytotoxicity at 10 µM was -3.73%.

`Fc1ccc(CN[C@@H]2COC[C@H]2c2ccc(F)cc2)cc1`: the cytotoxicity at 10 µM came out at 2.57%.

As for `O=C(O)c1c(-c2cncnc2)ncc2c1CCN(Cc1ccco1)C2`, the cytotoxicity at 10 µM was -2.69%.

For the compound `CN(Cc1cccnc1)[C@@H]1CN(Cc2nccn2C)[C@@H]2CCCO[C@H]12`, the cytotoxicity at 10 µM is -9.46%.

As to `Cc1ccc(CN2CCC[C@]3(C(=O)O)CN(CC4CC4)C[C@@H]3C2)s1`, the cytotoxicity at 10 µM is -112%.

As for `CCN1CCC2(CC1)C(=O)Nc1ccc(C(=O)NC)cc12`, the cytotoxicity at 10 µM was -0.697%.

Consider `CC(c1ccncc1)n1cc2nc(N(C)C)[nH]cc-2c1=O` (centres undefined), for which the cytotoxicity at 10 µM was -3.64%.

The values are drawn from ChEMBL document CHEMBL4513216, “Probing the Open Global Health Chemical Diversity Library for Multistage-Active Starting Points for Next-Generation Antimalarials” (ACS Infect Dis, 2020).
